Results on 1 substance are retold here after publication PMC8562524 (Journal for Immunotherapy of Cancer, 2021).

One assay concerns MC38-Nectin-4 tumors. The assay is described as follows: Pharmacodynamics in MC38-Nectin-4 tumors. Type of assay: in vivo, mouse. Particulars: 144 hours. The method, boiled down:
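C57BL/6J-hCD137 mice bore MC38-Nectin-4 tumors. Tumors were harvested 24, 48, 96 and 144 h after test compound 5 mg/kg at 0 and 24 h. Controls were harvested at 144 h: vehicle, a non-CD137-binding analogue (same schedule), or anti-CD137 agonist antibody 2 mg/kg every 3 days. Tumors were assessed by IHC (mouse CD8) and NanoString mRNA profiling.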

A further assay addresses human CD137 (Homo sapiens, UniProt Q07011). The assay is classed as cell-based. The following applies: co-culture with 4T1 cells overexpressing mouse Nectin-4, 6 hours.

Chain of human CD137 (Q07011 24-255): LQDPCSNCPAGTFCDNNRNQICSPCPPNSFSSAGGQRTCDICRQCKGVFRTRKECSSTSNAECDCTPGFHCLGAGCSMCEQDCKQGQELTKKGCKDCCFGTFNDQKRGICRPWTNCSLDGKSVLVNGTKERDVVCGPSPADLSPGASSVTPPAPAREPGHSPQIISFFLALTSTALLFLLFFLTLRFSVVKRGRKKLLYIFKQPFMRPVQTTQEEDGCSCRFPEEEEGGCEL

For the substance “anti-CD137 antibody agonist: anti-human 4-1BB therapeutic antibody, urelumab, Creative Biolabs Cat. No. TAB-179”, the “reprogramming of the tumor immune microenvironment (mRNA profiling)” value in the assay on MC38-Nectin-4 tumors was “to lesser extent”. Also, in the assay on MC38-Nectin-4 tumors (BT7480 or NB-BCY 5 mg/kg at 0 and 24 hours, anti-CD137 antibody agonist 2 mg/kg), the “T cell infiltrates in tumor (CD8 IHC)” value is listed as “increased”. Besides, the “CD137 agonism (reporter activity)” value with human CD137 was “induced CD137 agonism in a Nectin-4-independent manner”.
